The results in this text go back to ChEMBL document CHEMBL4699574, “Discovery of Ketone-Based Covalent Inhibitors of Coronavirus 3CL Proteases for the Potential Therapeutic Treatment of COVID-19” (J Med Chem, 2020).

Data set [1] is described as follows: Reversible inhibition of SARS coronavirus Urbani 3CL protease(9985 to 10902) using TAMRA-SITSAVLQSGFRKMK(DABCYL)-OH as substrate measured for 10 mins by FRET assay. A digest of the protocol:
(§1)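 SARS CoV-1 3CLpro FRET assay; each value calculated from at least eight data points, with at least two independent determinations.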

Data set [2] can be described thus: Permeability of compound in human Caco-2 cells. It is filed as ADME, cell-based.
A further data set relates to SARS-CoV. Briefly: Antiviral activity against SARS COV-1 infected in monkey vero 76 cells assessed as reduction in virus-induced cytopathic effect measured after 66 hrs by neutral red method or cell titer glo-based luminescence assay. In kind it is functional, organism-based. Particulars: Severe acute respiratory syndrome-related coronavirus. In general terms: Cytopathic effects are the visible damage that an infection or toxin causes in cultured cells.

The nature of data set [3]: Irreversible inhibition of SARS coronavirus Urbani 3CL protease (9985 to 10902) using TAMRA-SITSAVLQSGFRKMK(DABCYL)-OH as substrate measured for 10 mins by FRET assay. The essentials:
as §1

Data set [4] concerns SARS coronavirus Urbani. Briefly: Irreversible inhibition of SARS coronavirus Urbani 3CL protease (9985 to 10902) assessed as first order inhibition rate constant (Kobs/I ratio) using TAMRA-SITSAVLQSGFRKMK(DABCYL)-OH as substrate measured for 10 mins by FRET assay. A digest of the protocol:
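SARS CoV-1 3CL protease activity was monitored by a FRET read-out. Irreversible, time-dependent inactivation was expressed as kobs/I. Each value was calculated from at least eight data points, with at least two independent determinations.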

For data set [5], the system named is SARS coronavirus Urbani. Briefly: Irreversible inhibition of SARS coronavirus Urbani 3CL protease (9985 to 10902) at 1 uM using TAMRA-SITSAVLQSGFRKMK(DABCYL)-OH as substrate measured for 10 mins by FRET assay relative to control.
The nature of data set [6]: Solubility of the compound in vehicle formulations. In kind it is physicochemical.
Data set [7] can be described thus: Metabolic stability in human plasma assessed as half-life at 1 uM incubated for 60 mins by LC/MS analysis. In kind it is ADME, cell-free.
Data set [8] can be described thus: Glutathione reactivity in pH 7.8 Tris buffer assessed as half-life at 1 uM measured after 30 mins by LC/MS analysis. In kind it is ADME.

Bounds are passed on as bounds.

`CCCC[C@H](NC(=O)c1cc2c(OC)cccc2[nH]1)C(=O)N[C@@H](C[C@@H]1CCNC1=O)C(=O)CO`: the concentration for half-maximal inhibition (IC50) (in general, the point on the concentration scale where inhibition reaches its midpoint) in data set [1] came to 20 nM. In [2], the permeability entry was “Impermeable”. For the same compound, the concentration for a half-maximal effect (EC50) (in general, the concentration needed to bring the measured effect to its halfway point) in the data set with SARS-CoV came to 10000 nM.

On to `COc1cccc(OC)c1C(=O)OCC(=O)[C@H](C[C@@H]1CCNC1=O)NC(=O)[C@H](CC(C)C)NC(=O)c1cc2c(OC)cccc2[nH]1`, for which, in data set [3], the IC50 came out at 205 nM. With `COCC(=O)[C@H](C[C@@H]1CCNC1=O)NC(=O)[C@H](CC(C)(C)C)NC(=O)c1cc2c(OC)cccc2[nH]1`, the half-inhibitory concentration (IC50) in data set [1] was determined as 35 nM. Also, the EC50 in the data set on SARS-CoV turned out to be 32000 nM. In turn, `CC(=O)N[C@@H](CC(C)C)C(=O)N[C@@H](C[C@@H]1CCNC1=O)C(=O)COC(=O)c1c(Cl)cccc1Cl` registered an IC50 in data set [3] of 1030 nM. On the same count and under the same terms, the value for `COc1cccc2[nH]c(C(=O)N[C@@H](CC(C)C)C(=O)N[C@@H](C[C@@H]3CCNC3=O)C(=O)COC(=O)c3ccc(Cl)cc3)cc12` was 97 nM. On to `CCOCC(=O)[C@H](C[C@@H]1CCNC1=O)NC(=O)[C@H](CC(C)(C)C)NC(=O)c1cc2ccccc2[nH]1`, for which 112 nM corresponded to half-maximal inhibition in data set [1] (IC50). For the same compound, the concentration giving a half-maximal response (EC50) in the data set on SARS-CoV was 20000 nM. Turning to `COc1cccc2[nH]c(C(=O)N[C@@H](CC(C)C)C(=O)N[C@@H](C[C@@H]3CCNC3=O)C(=O)COC(=O)c3ccc(C#N)cc3F)cc12`, in the data set on SARS coronavirus Urbani [4], the K was found to be 13300 M⁻¹ s⁻¹. Turning to `CC(C)C[C@H](NC(=O)c1nc2ccccc2[nH]1)C(=O)N[C@@H](C[C@@H]1CCNC1=O)C(=O)COC(=O)c1c(Cl)cccc1Cl`, the K in the data set on SARS coronavirus Urbani [4] is 30300 M⁻¹ s⁻¹. In [1], `COCC(=O)[C@H](C[C@@H]1CCNC1=O)NC(=O)[C@H](CC(C)(C)C)NC(=O)c1cc2ccccc2[nH]1` yielded an IC50 of 105 nM. Also, the EC50 in the data set on SARS-CoV is 46000 nM. The corresponding values for `COCC(=O)[C@H](C[C@@H]1CCNC1=O)NC(=O)[C@H](CC(C)C)NC(=O)c1cc2ccccc2[nH]1` are 131 nM and 45000 nM. For `COc1ccc(C(=O)OCC(=O)[C@H](C[C@@H]2CCNC2=O)NC(=O)[C@H](CC(C)C)NC(=O)c2cc3c(OC)cccc3[nH]2)cc1`, the concentration for half-maximal inhibition (IC50) in data set [3] was found to be 79 nM. Turning to `COc1cccc2[nH]c(C(=O)N[C@@H](CC(C)C)C(=O)N[C@@H](C[C@@H]3CCNC3=O)C(=O)CCl)cc12`, the K with SARS coronavirus Urbani [4] was 283000 M⁻¹ s⁻¹. Same read-out and setting: the value for `COc1cccc2[nH]c(C(=O)N[C@@H](CC(C)C)C(=O)N[C@@H](C[C@@H]3CCNC3=O)C(=O)COC(=O)c3ccc(Cl)cc3O)cc12` was 11500 M⁻¹ s⁻¹.

As to `COc1cccc2[nH]c(C(=O)N[C@@H](CC(C)C)C(=O)N[C@@H](C[C@@H]3CCNC3=O)C(=O)COC(=O)c3ccccc3C#N)cc12`, in [3], the midpoint of inhibition, the IC50, lay at 17 nM.

Take `COc1cccc2[nH]c(C(=O)N[C@@H](CC3CCCCC3)C(=O)N[C@@H](C[C@@H]3CCNC3=O)C(=O)CO)cc12`: in data set [1], the half-inhibitory concentration (IC50) was 44 nM. Moreover, the permeability result in data set [2] is “Impermeable”. In addition, the EC50 in the data set with SARS-CoV turned out to be 14000 nM. In the case of `COc1cccc2[nH]c(C(=O)N[C@@H](CC(C)C)C(=O)N[C@@H](C[C@@H]3CCNC3=O)C(=O)COC(=O)c3ccc(C)cc3)cc12`, the IC50 in data set [3] was determined as 87 nM.

For `COCC(=O)[C@H](C[C@@H]1CCNC1=O)NC(=O)[C@H](CC(C)(C)C)NC(=O)[C@H]1CCCO1`, the concentration for half-maximal inhibition (IC50) in data set [1] is 1080 nM. Also, the EC50 in the data set with SARS-CoV is over 100000 nM.

Regarding `CC(C)C[C@H](NC(=O)c1cc2ccccc2[nH]1)C(=O)N[C@@H](C[C@@H]1CCNC1=O)C(=O)CO`, the midpoint of inhibition in data set [1], the IC50, lay at 38 nM. In addition, in the data set with SARS-CoV, the EC50 is 20000 nM. `COc1cccc2[nH]c(C(=O)N[C@@H](CC(C)C)C(=O)N[C@@H](C[C@@H]3CCNC3=O)C(=O)COC(=O)C(C)(C)C)cc12` came in with an IC50 in [3] of 230 nM.

`CC(C)C[C@H](NC(=O)OC(C)(C)C)C(=O)N[C@@H](C[C@@H]1CCNC1=O)C(=O)COC(=O)c1c(Cl)cccc1Cl`: the inhibition (usually the relative decrease from the control value, in per cent) in the data set with SARS coronavirus Urbani [5] amounted to 24%. Compound `COc1cccc2[nH]c(C(=O)N[C@@H](Cc3ccccc3)C(=O)N[C@@H](C[C@@H]3CCNC3=O)C(=O)CO)cc12` registered an IC50 in data set [1] of 103 nM. Also, the permeability result in data set [2] was “Impermeable”. Also, the 50% effective concentration (EC50) in the data set with SARS-CoV came out at 47000 nM.

Compound `COc1cccc2[nH]c(C(=O)N[C@@H](CC(C)(C)C)C(=O)N[C@@H](C[C@@H]3CCNC3=O)C(=O)CO)cc12` returned an IC50 in data set [1] of 7 nM. The permeability entry in [2] is on record as “Impermeable”. For the same compound, the EC50 in the data set with SARS-CoV was determined as 10000 nM. On to `COc1cccc2[nH]c(C(=O)N[C@@H](CC(C)C)C(=O)N[C@@H](C[C@@H]3CCNC3=O)C(=O)COC(=O)c3ccc(C#N)cc3)cc12`, for which half-maximal inhibition in [3] (IC50) was put at 53 nM. On to `CC(C)(C)C[C@H](NC(=O)c1cc2ccccc2[nH]1)C(=O)N[C@@H](C[C@@H]1CCNC1=O)C(=O)CO`, for which, in [1], half-maximal inhibition (IC50) required 20 nM. Besides, in the data set with SARS-CoV, the EC50 was 17000 nM. The like results for `CC(C)(C)C[C@H](NC(=O)[C@H]1CCCO1)C(=O)N[C@@H](C[C@@H]1CCNC1=O)C(=O)CO` were, in that order, 91 nM and 33000 nM.

For the compound `COc1cccc2[nH]c(C(=O)N[C@@H](CC(C)C)C(=O)N[C@@H](C[C@@H]3CCNC3=O)C(=O)COC(=O)c3ccccc3)cc12`, the IC50 in data set [3] was found to be 86 nM. Still for that read-out and setting: the value for `COc1cccc2[nH]c(C(=O)N[C@@H](CC(C)C)C(=O)N[C@@H](C[C@@H]3CCNC3=O)C(=O)COC(=O)c3ccc(F)cc3)cc12` was 82 nM.

Consider `CC(C)C[C@H](NC(=O)[C@H]1CCCO1)C(=O)N[C@@H](C[C@@H]1CCNC1=O)C(=O)COC(=O)c1c(Cl)cccc1Cl`, for which the K with SARS coronavirus Urbani [4] was 5830 M⁻¹ s⁻¹. Consider `COc1cccc2[nH]c(C(=O)N[C@@H](CC(C)C)C(=O)N[C@@H](C[C@@H]3CCNC3=O)C(=O)COC(=O)c3c(C)cccc3C)cc12`, for which the IC50 in [3] stood at 74 nM. As for `COc1cccc2[nH]c(C(=O)N[C@@H](CCC(C)C)C(=O)N[C@@H](C[C@@H]3CCNC3=O)C(=O)CO)cc12`, inhibition in data set [1] was half-maximal at 34 nM (IC50). The permeability result in data set [2] is “Impermeable”. Further, in the data set on SARS-CoV, the EC50 came to 33000 nM. `COc1cccc2[nH]c(C(=O)N(C)[C@@H](CC(C)C)C(=O)N[C@@H](C[C@@H]3CCNC3=O)C(=O)CO)cc12` returned an IC50 in data set [1] of 83 nM. In addition, the permeability result in [2] was “Impermeable”. Further, the concentration for a half-maximal effect (EC50) with SARS-CoV was 19000 nM.

In data set [3], `COc1cccc2[nH]c(C(=O)N[C@@H](CC(C)C)C(=O)N[C@@H](C[C@@H]3CCNC3=O)C(=O)COC(C)=O)cc12` yielded an IC50 of 220 nM. In data set [1], `COCC(=O)[C@H](C[C@@H]1CCNC1=O)NC(=O)[C@H](CC(C)C)NC(=O)c1cc2c(OC)cccc2[nH]1` gave an IC50 of 53 nM. For the same compound, the EC50 in the data set on SARS-CoV is 31000 nM. The compound `COc1cccc2[nH]c(C(=O)N[C@@H](CC(C)C)C(=O)N[C@@H](C[C@@H]3CCNC3=O)C(=O)COC(=O)C3CC3)cc12` came in with a half-inhibitory concentration (IC50) in data set [3] of 182 nM. Regarding `COc1cccc2[nH]c(C(=O)N[C@@H](CC(C)C)C(=O)N[C@@H](C[C@@H]3CCNC3=O)C(=O)COC(=O)c3c(F)cccc3F)cc12`, the K in the data set on SARS coronavirus Urbani [4] was determined as 12800 M⁻¹ s⁻¹. As for `COc1cccc2[nH]c(C(=O)N[C@@H](CC(C)C)C(=O)N[C@@H](C[C@@H]3CCNC3=O)C(=O)COC(=O)c3c(Cl)cccc3Cl)cc12`, the K in the data set on SARS coronavirus Urbani [4] was 63000 M⁻¹ s⁻¹. Besides, the solubility result in [6] was “Insoluble”. For the same compound, the half-life (as a rule, the time in which the quantity being followed falls by half) at 1 µM in data set [7] is over 4 h; in data set [8], over 1 h. For the same compound, in the data set with SARS-CoV, the EC50 stood at 290 nM.
